# Source: PubChem BioAssay (SRMLSC)
# Only a selection was taken, and hits are over-represented in it overall.
# HCT116 PTEN-null = PTEN-deleted cell growth suppression. HCT116 PTEN-null viability, CellTiter-Glo, 60 h; stronger effect = lower value. viability, % at 10 µM. 140,000 tested, 1.2% active. AID 827;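 active = viability at or below a set limit, 4 SD under the median of all tested compounds, cut at about 3.7% in these data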;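 note: PTEN knockout HCT116 line with beta catenin targeted HCT116 as companion control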
# HUVEC prolif 384 = blocks proliferation of human endothelial cells. AID 648. HUVEC proliferation, CellTiter-Glo luminescence, 72 h; stronger effect = lower value. viability, % at 10 µM (by protocol). 86,000 tested, 1.1% active;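 active = viability at or below 30%; inactive = viability above 30%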;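 note: 100% = median luminescence of DMSO-only cell control wells on each plate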
# H69AR growth 86K = growth inhibitors of human H69AR lung tumor cells; H69AR lung tumor viability, ATP luminescence, 72 h; stronger effect = lower value; viability, % at 10 µM; 85,000 tested, 6% active; AID 598;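 active = viability at or below 40%; inactive = viability above 40%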;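 note: multidrug resistant small cell line overexpressing MRP-1 efflux transporter; 100% = mean luminescence of untreated control wells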
# HCT116 bCat-KO = beta-catenin-lacking colon tumor cell growth suppression; 140,000 tested, 1.5% active; viability, % at 10 µM; AID 818; HCT116 beta-catenin knockout viability, CellTiter-Glo, 60 h; stronger effect = lower value;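 active = viability at or under a set limit, the compound median less 4 SD, cut at about 6% in these data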;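 note: 0% = Hyamine 1622 control at 20 µM and 100% = untreated cell control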
# Lung fibro prol = blocks proliferation of human lung fibroblasts | LL 47 human lung fibroblast viability, ATP luminescence; stronger effect = lower value | viability, % at 10 µM | 85,000 tested, 1.1% active | AID 719;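 active = viability at or below 50% in the single dose screen; inactive = viability above 50%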;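 note: compound exposure lasted 72 h before the ATP readout; 100% = median luminescence of untreated cell-only wells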
#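 Times – overnight cell rest, 72 h compound treatment at 37 °C · Test system – human lung fibroblast line LL 47, low passage · Amount – 1,150 cells in each well · Controls – cell-only wells, no compound · Doses – 0.1% DMSO in all compound wells · Measured by – CellTiter-Glo luminescence · Buffer or medium – IMEM plus 15% FBS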
# An asterisk follows results filed as active; . = not tested or not shown.
SMILES,HCT116 PTEN-null,HUVEC prolif 384,H69AR growth 86K,HCT116 bCat-KO,Lung fibro prol
CC1CCN(S(=O)(=O)c2ccc(Cl)cc2)CC1,94,92,88,98,94
CCN(CC)c1ccc(-c2nnc(SCC(=O)Nc3ccccc3C#N)n2-c2ccccc2)cc1,56,72,47,57,73
Cc1nc(Nc2nc(CSc3nc4ccccc4[nH]3)cc(=O)[nH]2)nc2ccccc12,3.7*,.,.,3.6*,.
CN1/C(=C\C(=O)c2cccs2)Sc2ccccc21,64,71,40*,66,81
CC(=O)OC(C(=O)NCc1ccco1)c1ccncc1 (stereo not drawn),91,95,.,93,100
O=C(Nc1ccccc1C(=O)Nc1ccc2c(c1)OCO2)c1ccco1,92,77,34*,96,90
CCOC(=O)c1ccccc1NC(=O)Cn1c(-c2nonc2N)nc2ccccc21,15,38,27*,17,47*
Clc1ccc2nc(N3CCNCC3)nc(-c3ccccc3)c2c1,1.3*,4.3*,0.8*,1.2*,2.4*
CC1CCc2ccc(F)cc2N1S(=O)(=O)c1cccs1 (stereo not drawn),46,83,27*,44,89
Cc1c(C(=O)NC2CCCc3ccccc32)oc2ccc(S(=O)(=O)N3CCCC3)cc12 (stereo not drawn),56,51,35*,64,65
Cc1ccc(C(=O)c2c[nH]c(C(=O)NCc3cccnc3)c2)cc1,91,.,.,86,.
N#C/C(=C\c1sc(N2CCOCC2)nc1-c1ccccc1)C(=O)Nc1cccc2ccccc12,2.3*,.,.,3.9*,.
Cc1cc(C)nc(/N=c2/ssnc2Cl)c1,12,113,20*,41,105
CC(C)CNC(=O)CSc1nc(-c2cccs2)cc(C(F)(F)F)n1,91,100,95,86,101
Cc1[nH]c2ccccc2c1C1=NNC(=Nc2ccc(F)cc2)SC1,18,.,.,14,.
Cc1ccc(-c2nn3c(-c4ccco4)nnc3c3ccccc23)cc1S(=O)(=O)NCC1CCCO1 (stereo not drawn),45,72,16*,69,89
Cc1cc(C)n(S(=O)(=O)/C=C/c2ccccc2)n1,89,76,1.1*,94,26*
O=C(Nc1ccccc1F)c1ccc(OCc2ccccc2)cc1,99,.,.,97,.
FC(F)(F)c1cccc(Oc2nc(-c3ccccc3)nnc2C(F)(F)F)c1,96,.,.,96,.
COc1ccc(C(=O)Nc2nc3ccccc3[nH]2)cc1OC,98,101,67,92,107
COc1ccc(-c2nc3cnccn3c2Nc2ccc3c(c2)OCO3)cc1,64,78,24*,70,84
CN1C(=O)CC(C(=O)Nc2ccc(F)cc2)SC1=Nc1ccc2c(c1)OCO2 (stereo not drawn),83,86,90,89,91
CCc1nc(N)c(C#N)c(-c2ccc(F)cc2)c1C,89,100,92,95,105
O=C(NC(=S)N1CCOCC1)c1ccc([N+](=O)[O-])cc1,94,.,.,94,.
Cc1cccc(NC(=O)c2sc3nc4c(c(-c5cccs5)c3c2N)CN(C)CC4)c1,32,15*,57,52,81
SMILES,HCT116 PTEN-null,HUVEC prolif 384,H69AR growth 86K,HCT116 bCat-KO,Lung fibro prol
O=C1C(Cl)=C(NCCCO)C(=O)c2ccccc21,11,96,7.4*,11,104
O=C(NCc1ccc(F)cc1)C(=O)Nc1nc(C23CC4CC(CC(C4)C2)C3)cs1,16,.,.,16,.
N=c1c2c(-c3ccccc3)c(-c3ccccc3)n(Cc3ccco3)c2ncn1Cc1ccco1,1.4*,2.7*,1.4*,1.5*,.
CCOc1cc(C(=S)N2CCOCC2)ccc1OS(=O)(=O)c1ccccc1[N+](=O)[O-],89,.,.,81,.
COc1cc2[nH]c(=O)n(CCCCCC(=O)N3CCN(c4ccccc4)CC3)c(=O)c2cc1OC,68,66,65,80,97
COc1ccc2c(c1)c(=O)oc1cc(OCC(=O)NC3CCCCC3)ccc12,80,66,19*,95,105
COc1ccc(C(CCNC(C)c2ccccc2)c2ccc(F)cc2)cc1 (stereo not drawn),1.4*,.,.,1.4*,.
CCC(=O)N1c2ccc(S(=O)(=O)CCC(=O)NC3CCCC3)cc2CC1C (stereo not drawn),96,89,93,88,103
Cc1cccc(N2CCN(C(=O)Cn3sc4nc(C)cc(C)c4c3=O)CC2C)c1 (stereo not drawn),1.4*,68,0.0*,1.6*,23*
CCN(CC)c1ccc(C=C(c2nnnn2-c2ccc(C)cc2)c2nnnn2-c2ccc(C)cc2)cc1,86,.,.,82,.
Cc1c(C(=O)NNC(=S)Nc2cccc(Cl)c2)nnn1-c1ccccc1,97,.,.,101,.
COC(=O)c1ccc2c(=O)n(Cc3ccco3)c(SCC(=O)Nc3ccccc3Cl)nc2c1,21,24*,17*,68,91
CNc1ccc(Br)cc(C(=O)/C=C/c2cccc(OC)c2)c1=O,25,22*,-0.2*,24,8.8*
O=C(/C=C/c1c(Cl)cccc1Cl)n1cccn1,99,90,26*,99,93
O=C1c2[nH]nc(-c3ccccc3O)c2C(c2ccccc2)N1Cc1ccco1 (stereo not drawn),76,91,.,81,91
CCCCCCCCCCCCCCCC[n+]1ccc(C(N)=O)cc1,1.1*,.,.,1.1*,.
COc1ccc2c(c1)c(C(=O)N/N=C/c1ccc(OC)c(OC)c1)c(C)n2C,76,.,.,88,.
O=c1c2ccccc2sn1-c1ccc(S(=O)(=O)N2CCCC2)cc1,85,.,.,81,.
CCOC(=O)N1CCC(N2CC34C=CC(O3)C(C(=O)O)C4C2=O)CC1 (stereo not drawn),86,101,96,91,105
Cc1c(NC(=O)c2cc3nc(-c4ccc(Cl)cc4)cc(C(F)(F)F)n3n2)c(=O)n(-c2ccccc2)n1C,73,94,18*,69,112
CCCCCCC(=O)N/N=C(\C)Cc1ccccc1,104,.,.,101,.
N#Cc1c(N)n(C2CCCCC2)c2nc3ccccc3nc12,74,69,35*,87,69
CCOc1cc(/C=C/C(=O)c2ccc(C)cc2)ccc1OCC(=O)N(C)C,1.7*,.,.,1.6*,.
CC(C(=O)O)N1C(=O)C2C3CC(C2C1=O)C1C(c2ccccc2)c2sc(=O)[nH]c2SC31 (stereo not drawn),98,.,.,93,.
CCCCCCCCC/C(=N\O)c1ccccn1,7,5.4*,80,3.4*,36*
O=C1c2cc([N+](=O)[O-])cc3cc([N+](=O)[O-])cc(c23)C(=O)N1c1ccccn1,6,.,.,15,.
O=C(Nc1ccc(F)cc1)N(CCCN1CCOCC1)Cc1cc2cc3c(cc2[nH]c1=O)OCCO3,66,81,61,62,90
